Activity calls are given as the source filed them. The rule behind the calls is not given here.

By IC50 is commonly meant the midpoint of a concentration-inhibition curve. Broadly, the GI50 is the concentration giving 50% growth inhibition.

In data set [1] the test system is HUVEC. In words: Antiangiogenic activity in HUVEC assessed as inhibition of VEGF-induced tube formation after 24 hrs by calcein-AM dye based fluorescence assay. The class given is functional, cell-based. To be noted: Homo sapiens. The method in brief: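 HUVECs (passage 6–8) seeded at 6 × 10^4 cells on growth-factor-reduced Matrigel, incubated 24 h with compound at various concentrations plus 10 ng/mL recombinant human VEGF; stained 2 μg/mL Calcein AM 20 min, 37 °C, imaged. Tubes with three branch points counted; three independent experiments, mean tube numbers; IC50 from concentration–response.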

The test system of data set [2] is HUVEC. Briefly: Antiproliferative activity against HUVEC after 72 hrs by Celltiter-Glo luminescent cell viability assay. The class given is functional. Conditions: Homo sapiens. The procedure, abridged: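 HUVECs seeded 2.5 × 10^3 per well, treated with compound at different concentrations; confluency imaged every 6 h over 72 h. At 72 h viable cells measured by CellTiter-Glo luminescence; GI50 calculated.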
In general terms: Cellular ATP, detected with luciferase, serves as a proxy for viable cell number.

For data set [3], the system named is HUVEC. Briefly: Cytotoxicity against HUVEC assessed as cell death at 20 uM after 24 hrs by YOYO-1 Iodide staining based fluorescence assay. Conditions: human.
The subject of data set [4] is HUVEC. Briefly: Antiproliferative activity against HUVEC assessed as inhibition of Ki67 expression at 20 uM after 24 hrs by immunofluorescent microscopic analysis. The class given is functional, cell-based. Conditions: Homo sapiens. The procedure, abridged: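 HUVECs seeded 4 × 10^4 per well on gelatin, treated 24 h; fixed 4% paraformaldehyde 10 min, permeabilized 0.1% Triton X-100 10 min, blocked 10% normal horse serum 1 h RT, anti-Ki-67 1 h, Cy3 secondary, DAPI nuclear stain; fluorescence microscopy.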

Data set [5] relates to HUVEC. In words: Antimigratory activity against VEGF-stimulated HUVEC at 20 uM after 24 hrs by scratch wound-healing assay. The class given is functional, cell-based. To be noted: Homo sapiens. The procedure, abridged: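 HUVECs plated at 1 × 10^5 cells/well, grown overnight, wounded with pin device, washed twice with PBS; medium with 10 ng/mL VEGF plus compound or DMSO added. Live-cell images every 3 h for 24 h; wound confluence (cell density in wound area, %) computed by imaging algorithm.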

In data set [6] the test system is HUVEC. Briefly: Antiinvasive activity in HUVEC assessed as inhibition of VEGF-induced cell invasion at 20 uM measured every 3 hrs for 24 hrs relative to control. The class given is functional, Homo sapiens. Further details: scale not given: the % may be the effect or the level left. The procedure, abridged: (§1)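 Wound made in HUVEC monolayer (1 × 10^5 cells/well, grown overnight) with pin wounding device, washed with PBS; growth-factor-reduced basement membrane matrix overlaid on wound, compound-containing medium added. Tip cells at invasive front counted after 24 and 48 h of treatment versus control, live-cell imaging.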

The test system of data set [7] is HUVEC. Briefly: Antiinvasive activity in HUVEC assessed as inhibition of VEGF-induced cell invasion at 20 uM measured every 3 hrs for 48 hrs relative to control. It is filed as functional, Homo sapiens. Details: scale not given: the % may be the effect or the level left. The procedure, abridged:
as §1

Data set [8] concerns HUVEC. In words: Downregulation of PECAM1 mRNA level in HUVEC at 20 uM after 24 hrs by qRT-PCR method relative to control. It is filed as functional, Homo sapiens. A general note: Real-time PCR tracks product formation cycle by cycle.
The subject of data set [9] is HUVEC. Briefly: Downregulation of PECAM1 mRNA level in HUVEC at 20 uM after 48 hrs by qRT-PCR method relative to control. It is filed as functional, Homo sapiens.
Data set [10] has as its system HUVEC. In words: Downregulation of VE-cadherin mRNA level in HUVEC at 20 uM after 24 hrs by qRT-PCR method relative to control. It is filed as functional, Homo sapiens. The procedure, abridged: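 Total RNA from compound- or DMSO-treated HUVECs (24 h) extracted, cDNA made, VE-cadherin mRNA quantified by real-time PCR relative to control.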
Data set [11] relates to HUVEC. Briefly: Downregulation of VE-cadherin mRNA level in HUVEC at 20 uM after 48 hrs by qRT-PCR method relative to control. The class given is functional, Homo sapiens.
Data set [12] deals with HUVEC. Briefly: Downregulation of VE-cadherin expression in HUVEC at 20 uM by Western blot method. Conditions: Homo sapiens, TDE = time-dependent effect. The class given is functional, cell-based. The procedure, abridged:
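HUVEC lysates in RIPA buffer with protease inhibitors, separated on 4–12% SDS gradient gel, transferred to PVDF, probed with anti-VE-cadherin and anti-GAPDH, HRP secondary, ECL detection.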
For orientation: A western blot detects proteins with antibodies after separation by electrophoresis.

Data set [13] relates to HUVEC. Briefly: Downregulation of PECAM1 expression in HUVEC at 20 uM after 24 to 48 hrs by Western blot method. The class given is functional, cell-based. Conditions: Homo sapiens.
Data set [14] concerns HUVEC. In words: Induction of cellular permeability in HUVEC at 20 uM by Transwell assay. To be noted: Homo sapiens, TDE = time-dependent effect. It is filed as functional, cell-based. The procedure, abridged: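 HUVECs (5 × 10^5 cells/well) grown 48 h on gelatin-coated Transwell inserts, then exposed to compound a further 48 h; 1 mg/mL FITC-dextran added to upper chamber and fluorescence transferred to lower chamber read on plate reader.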

A short description of data set [15]: Antiproliferative activity against human BJ6 cells at 0.2 to 20 uM after 72 hrs by IncuCyte live imaging.

As to `CC(C)=CCC/C(C)=C/C[C@@]12OC(C)(C)[C@H](Cl)C[C@]1(Cl)C(=O)c1c(O)cc(O)cc1C2=O`, the IC50 in [1] is 10 µM. In addition, in [2], growth was halved (GI50) at 27.6 µM. The Activity result is given as “Non-Toxic” in [3]; 43% in data set [6]; 52% in data set [7]; 53% in data set [8]; 70% in [9]; 76% in data set [10]. In addition, the Activity is 94% in [11], “Tde” in [12], “Tde” in [14] and “Non-Toxic” in data set [15]. In data set [4], the inhibition result was “Active”. Further, the outcome in [5] was Active. The outcome in data set [13] was inactive.

Source of the values: ChEMBL document CHEMBL4190287, “Identification of Antiangiogenic Potential and Cellular Mechanisms of Napyradiomycin A1 Isolated from the Marine-Derived Streptomyces sp. YP127” (J Nat Prod, 2017).
